The source made the active and inactive calls. The rule behind the calls is not given here.
What was measured:
Staphylococcus aureus [1] = test: Antibacterial activity against Staphylococcus aureus 1199B overexpressing NorA and grlA A116E mutant assessed as growth inhibition by microdilution method; type: functional
In short: (§1)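 Broth microdilution MIC per CLSI guidelines for intrinsic antistaphylococcal activity; highest concentration tested 100 μg/mL. SA-1199 is the norA wild-type parent, SA-1199B overexpresses norA and carries GrlA A116E, and SA-K2378 overexpresses norA from multicopy plasmid pCU1 in the norA-deleted SA-K1902 background.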

[2] = target: Quinolone resistance protein NorA (Staphylococcus aureus, UniProt P0A0J7); test: Inhibition of NorA in Staphylococcus aureus 1199B harboring grlA A116E mutant assessed as inhibition of ethidium bromide efflux measured for 5 mins by fluorometric analysis
In short: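 Fluorometric EtBr efflux assay in SA-1199B (norA overexpressing, GrlA A116E) over a 5 min time course, compared with no-inhibitor control. Increasing inhibitor concentrations were tested, and IC50 was read by inspection of the dose-response plots. Usually run in duplicate.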

[3] = target: T1, Quinolone resistance protein NorA (Staphylococcus aureus) (UniProt P0A0J7); test: Inhibition of NorA in Staphylococcus aureus 1199B harboring grlA A116E mutant assessed as inhibition of ethidium bromide efflux at 50 uM measured for 5 mins by fluorometric analysis relative to control
T1 sequence (whole entry): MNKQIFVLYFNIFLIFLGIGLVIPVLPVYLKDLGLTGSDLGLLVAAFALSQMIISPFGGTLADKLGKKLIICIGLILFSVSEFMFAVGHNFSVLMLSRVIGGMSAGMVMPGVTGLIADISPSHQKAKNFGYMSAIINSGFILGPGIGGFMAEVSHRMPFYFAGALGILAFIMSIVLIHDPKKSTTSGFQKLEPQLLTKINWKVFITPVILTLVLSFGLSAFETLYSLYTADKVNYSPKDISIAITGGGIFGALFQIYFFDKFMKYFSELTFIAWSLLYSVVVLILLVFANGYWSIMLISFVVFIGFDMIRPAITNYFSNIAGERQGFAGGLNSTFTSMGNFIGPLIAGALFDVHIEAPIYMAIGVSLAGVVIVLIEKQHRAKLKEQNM
In short: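 EtBr loss from SA-1199B (norA overexpressing, GrlA A116E) measured fluorometrically with inhibitor at 50 μM, compared with no-inhibitor control. Read-out is mean total efflux over a 5 min time course, expressed as percent reduction in efflux. Usually run in duplicate.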

Staphylococcus aureus [4] = test: Inhibition of MepA in Staphylococcus aureus K2886 assessed as reduction of ethidium bromide MIC at 0.78 to 100 ug/mL
In short: (§2)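 The strains are norA-deleted S. aureus carrying pALC2073-mepA (K2886) or the empty pALC2073 vector (K2885). Cloned genes are under a xyl/tetO promoter, induced by 0.05 μg/mL tetracycline, which was present in all experiments with these strains. EtBr MICs were determined by CLSI microdilution, with and without test compound.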

Staphylococcus aureus [5] = test: Reduction of ethidium bromide MIC in mepA-deficient Staphylococcus aureus K2885 at 0.78 to 100 ug/mL; type: functional, organism-based; in short: as §2
[6] = target: T1, Quinolone resistance protein NorA (Staphylococcus aureus); test: Inhibition of NorA in Staphylococcus aureus K2378 assessed as reduction of ciprofloxacin MIC at 0.78 to 100 ug/mL relative to control
In short: (§3)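 Ciprofloxacin MIC determined by CLSI broth microdilution, alone and combined with scalar dilutions of freshly prepared test compound; checkerboard combination format. Strains: ATCC 25923 (wild type), SA-1199 (norA wt), SA-1199B (norA overexpressing, GrlA A116E), SA-K2378 (norA on multicopy pCU1) and SA-K1902 (norA-deleted).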

Staphylococcus aureus [7] = test: Reduction of ciprofloxacin MIC in norA-deficient Staphylococcus aureus K1902 at 0.78 to 100 ug/mL; type: functional, organism-based; in short: as §3
[8] = target: T1, Quinolone resistance protein NorA (Staphylococcus aureus); test: Inhibition of wild type NorA in Staphylococcus aureus 1199 assessed as reduction of ciprofloxacin MIC at 0.78 to 100 ug/mL; in short: as §3
[9] = target: T1, Quinolone resistance protein NorA (Staphylococcus aureus); test: Inhibition of NorA in Staphylococcus aureus ATCC 25923 assessed as reduction of ciprofloxacin MIC at 0.78 to 100 ug/mL; in short: as §3
Staphylococcus aureus [10] = test: Antibacterial activity against Staphylococcus aureus K2378 overexpressing norA assessed as growth inhibition by microdilution method; type: functional; in short: as §1
Staphylococcus aureus [11] = test: Antibacterial activity against norA-deficient Staphylococcus aureus K1902 assessed as growth inhibition by microdilution method; type: functional
In short: (§4)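 Broth microdilution MIC determination following CLSI guidelines. Strains: wild-type ATCC 25923 and SA-K1902 (norA−). Intrinsic activity was tested up to a top concentration of 100 μg/mL.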

Staphylococcus aureus [12] = test: Antibacterial activity against wild type Staphylococcus aureus ATCC 25923 assessed as growth inhibition by microdilution method; type: functional; in short: as §4
Staphylococcus aureus [13] = test: Antibacterial activity against Staphylococcus aureus 1199 harboring wild type norA assessed as growth inhibition by microdilution method

| SMILES | MIC (Staphylococcus aureus [1]) [µM] | IC50 [2] [µM] | inhibition [3] [%] | MIC (Staphylococcus aureus [13]) [µg/mL] | also measured |
| --- | --- | --- | --- | --- | --- |
| CCCOc1ccc(-c2cc(OCCN(C)C)c3ccccc3n2)cc1 | > 249 | 9.9 | 92 |  |  |
| CCCOc1ccc(-c2cc(OCCn3cccc3)c3ccccc3n2)cc1 |  |  | 4.1 |  |  |
| CCCOc1ccc(-c2cc(OCCCN(C)C)c3ccccc3n2)cc1.Cl | > 200 | 3.9 | 90.6 | > 100 | inhibition (Staphylococcus aureus [4]): Active; Activity (Staphylococcus aureus [5]): inactive; fold change (FC) [6]: 4; Activity (Staphylococcus aureus [7]): inactive; inhibition [8]: inactive; inhibition [9]: inactive; MIC (Staphylococcus aureus [10]): 25 µg/mL; MIC (Staphylococcus aureus [11]): 25 µg/mL; MIC (Staphylococcus aureus [12]): > 100 µg/mL |
| CCCOc1ccc(-c2cc(OC(C)CN(C)C)c3ccccc3n2)cc1 (racemic) | > 200 | 13.3 | 86.2 |  |  |
| CCCOc1ccc(-c2cc(OCCN(CC)Cc3ccccc3)c3ccccc3n2)cc1 | > 200 |  | 72.5 |  |  |
| CCCOc1ccc(-c2cc(OCc3ccccn3)c3ccccc3n2)cc1 |  |  | 19.6 |  |  |
| CCCOc1ccc(-c2cc(OCCN(CC)CC)c3ccccc3n2)cc1 | > 200 | 8.9 |  | > 100 | fold change (FC) [6]: 4; Activity (Staphylococcus aureus [7]): inactive; inhibition [8]: inactive; inhibition [9]: inactive; MIC (Staphylococcus aureus [10]): 50 µg/mL; MIC (Staphylococcus aureus [11]): 50 µg/mL; MIC (Staphylococcus aureus [12]): 100 µg/mL |
| CCCOc1ccc(-c2cc(OCCN)c3ccccc3n2)cc1 | > 310 | 9.3 | 96.1 |  |  |
| CCCOc1ccc(-c2cc(OCCN3CCC(=O)CC3)c3ccccc3n2)cc1 | > 200 |  | 71.7 |  |  |
| CCCOc1ccc(-c2cc(OCCN3C(=O)c4ccccc4C3=O)c3ccccc3n2)cc1 |  |  | 8.3 |  |  |
| CCCOc1ccc(-c2cc(OCCN3CCC4(CC3)OCCO4)c3ccccc3n2)cc1 | > 200 | 8.5 | 80.4 | > 100 | fold change (FC) [6]: 4; Activity (Staphylococcus aureus [7]): inactive; inhibition [8]: inactive; inhibition [9]: inactive |
| CCCCN(CCCC)CCOc1cc(-c2ccc(OCCC)cc2)nc2ccccc12 | > 200 | 9.2 | 88.6 |  |  |
| CCCOc1ccc(-c2cc(OC3CCCN(C)C3)c3ccccc3n2)cc1 (stereo not drawn) | > 200 | 8 | 88.2 | > 100 | fold change (FC) [6]: 4; Activity (Staphylococcus aureus [7]): inactive; inhibition [8]: inactive; inhibition [9]: inactive |
| CCCOc1ccc(-c2cc(OCCC(C)C)c3ccccc3n2)cc1 |  |  | 33.2 |  |  |
| O=C(O)c1cn(C2CC2)c2cc(N3CCNCC3)c(F)cc2c1=O [CIPROFLOXACIN] |  |  |  | 0.63 | MIC (Staphylococcus aureus [10]): 2.5 µg/mL; MIC (Staphylococcus aureus [11]): 0.63 µg/mL; MIC (Staphylococcus aureus [12]): 0.31 µg/mL |

Source: ChEMBL document CHEMBL2384986, “Re-evolution of the 2-phenylquinolines: ligand-based design, synthesis, and biological evaluation of a potent new class of Staphylococcus aureus NorA efflux pump inhibitors to combat antimicrobial resistance” (J Med Chem, 2013)
